A short description of the series: Toxicity liver stage against HepG2, at 10uM. The settings on record: human, HepG2-A16-CD81EGFP cells; read-out: INHIBITION
Set-up: test concentration 10 uM, cell line HepG2-A16-CD81EGFP. Type of series: cell-based. The procedure, abridged:
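Uninfected HepG2-A16-CD81EGFP cells, 3 × 10^3 per well, 1536-well, plated on prespotted compound at 10 μM final, parasite-free screening media added to match infected plates; puromycin 10 μM positive, DMSO 0.5% negative; run in parallel with 48 h PbLuc assay at 37 °C, 5% CO2; viability by CellTiter-Glo luminescence, normalized to controls.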

For `Cc1cc(COc2ccc(OC3CCCCNC3=O)cc2)on1` (stereo not given), the cytotoxicity at 10 µM was found to be 13.4%.
As to `O=C(c1cc(-n2cccn2)ccn1)N(CC(F)(F)F)C1CCCC1`, the cytotoxicity at 10 µM came out at 5.49%.
In the case of `N#Cc1ccc(N2CCC3(CC2)COCCN3Cc2cccnc2)cc1` it was -1.77%.
Consider `COC(=O)CCNC(=O)c1nnn(-c2ccc(C)cc2)c1C1CC1`, for which the cytotoxicity at 10 µM is -0.121%.
Regarding `O=C(c1ncccn1)N1C[C@@H]2COC[C@]2(COCc2cccnc2)C1`, the cytotoxicity at 10 µM was -1.9%.
In the case of `CCOC[C@@]12CCC[C@@H]1CN(C(=O)c1ccc(OC)cc1)C2`, the cytotoxicity at 10 µM is -108%.
As to `c1c(CN2CCCC2)nc2n1CCN(CC1CC1)C2`, the cytotoxicity at 10 µM was -136%.
For `Cn1c(C(N)=O)cc2c1CN(C(=O)C1CCCN(C3CCCC3)C1)CC2` (stereo not given), the cytotoxicity at 10 µM was -47.1%.
`O=C(NCc1ccc(-n2cncn2)nc1)c1cc[nH]n1`: the cytotoxicity at 10 µM is -7.45%.
As to `Cc1cnc(C(=O)N2C[C@@H](NS(C)(=O)=O)[C@@H]3OCCC[C@@H]32)cn1`, the cytotoxicity at 10 µM was -89.7%.
Turning to `O=C1CC2(CCN(Cc3ccncc3)C2)CN1c1ccc2c(c1)OCO2` (stereo not given), the cytotoxicity at 10 µM is -74.1%.
With `Cc1c(S(=O)(=O)N(CCc2ccccc2)Cc2ccn(C)n2)cnn1C`, the cytotoxicity at 10 µM came out at 3.82%.
Regarding `Cc1cccnc1CN1CCN(C(=O)[C@@]23CNC[C@@H]2CN(C)C3)CC1`, the cytotoxicity at 10 µM is 2.3%.
In the case of `Cc1noc(C)c1CN1CC[C@H]2OCC[C@@H](C(=O)N3CCCO3)[C@H]2C1` it was 2%.
`O=S(=O)(C1CC1)N1CCC2(CCCN(c3ncccn3)C2)C1` (stereo not given): the cytotoxicity at 10 µM was -4.02%.
As to `O=C(N[C@@H]1CNCCC[C@H]1O)c1ccc(OCCN2CCCC2)cc1`, the cytotoxicity at 10 µM was -0.155%.
On to `Cc1nn(C)c(N(C)C)c1CNCc1cccnc1OC(C)C`, for which the cytotoxicity at 10 µM was -0.924%.
As to `Cc1ccccc1CCC1CCCN(Cc2nnc(-c3ccco3)o2)C1` (stereo not given), the cytotoxicity at 10 µM was -116%.
Consider `CSCC(C)(O)CNC(=O)Nc1ccc(C)cc1Br` (stereo not given), for which the cytotoxicity at 10 µM was -9.83%.
Turning to `COc1c(C2CCCN2Cc2nnc(C3CC3)o2)c(C)nn1C` (stereo not given), the cytotoxicity at 10 µM is -9.29%.
`Cc1nc([C@H]2C[C@H]3CN(C(=O)c4ccoc4C)CC[C@@H]3O2)no1`: the cytotoxicity at 10 µM is 0.369%.
In the case of `COC(=O)CNC(=O)c1ccn(-c2ccc(Cl)c(Cl)c2)n1`, the cytotoxicity at 10 µM was -8.77%.
As to `Cc1cc2c(=O)n3c(nc2s1)CCN(Cc1[nH]cnc1C)CC3`, the cytotoxicity at 10 µM was -9.9%.
Take `Cc1cnc2c(c1NCc1ccc3c(c1)OCO3)c(=O)n(C)c(=O)n2C`: the cytotoxicity at 10 µM worked out at 16.7%.
Regarding `Cc1csc(N2CCCN(Cc3noc(C)n3)CC2)n1`, the cytotoxicity at 10 µM was -4.26%.
The figure for `CC(NC(=O)C1=NN(C)C(=O)CC1)c1ccc(F)cc1F` (stereo not given) is -4.4%; for `CNc1cc(C)nc(C2CN(Cc3ccc(Cl)cn3)CCO2)c1` (stereo not given) it is -26.2%.
Regarding `CCOCC1CN(S(C)(=O)=O)Cc2cnn(CC3CCOCC3)c21` (stereo not given), the cytotoxicity at 10 µM was -0.851%.
Turning to `Cc1ccsc1C(=O)N1CC(C(=O)N2CCCC2)C2(CCOCC2)C1` (stereo not given), the cytotoxicity at 10 µM worked out at 3.68%.
With `C[C@H]1C[C@H]2CN(C(=O)CCOc3ccccc3)CC[C@H]2O1`, the cytotoxicity at 10 µM was -69.3%.
Regarding `Cc1cc(C(=O)N2C[C@@H](CN(C)CCN(C)C)[C@@H](CO)C2)nc(C)n1`, the cytotoxicity at 10 µM worked out at 7.01%.
The figure for `CNc1cc(C(=O)NCCC2=CSC3=NCCCN23)ccn1` is 8.71%; for `Cc1cnc(CNC(=O)[C@@]23CCO[C@@H]2CCN(c2ncccn2)C3)cn1` it is -100%.
On to `Cc1cnn(CC2CCCN2Cc2nc3ccccc3c(=O)[nH]2)c1` (stereo not given), for which the cytotoxicity at 10 µM is -4.82%.
As for `COCCO[C@@H]1CCN(C(=O)c2ccnnc2)[C@H]1Cc1cnn(C)c1`, the cytotoxicity at 10 µM came to 7.6%.
The figure for `Cc1ccc(C2(O)CCN(C(=O)c3ccc(S(N)(=O)=O)cc3)CC2)nc1` is -2.13%; for `CC(=O)Nc1nc(C2CCN(CC(N)=O)CC2)cs1` it is -2.76%.
The figure for `Cc1cnn(C2CCCN(C(=O)c3ccc4c(c3)CCC4)C2)c1` (stereo not given) is -4.81%; for `CC(=O)NCc1nc(CC(C)C)nn1-c1cccc(C)c1` it is 6.54%; for `CC(C)c1nn2c(-c3cnn(C)c3)nnc2s1` it is -8.75%.
On to `CN1CCCN(C(=O)c2cc3c(s2)CCN3C(=O)C2CC2)CC1`, for which the cytotoxicity at 10 µM is 6.74%.
As to `CN(C)C(=O)C1CCN(C(=O)c2c[nH]c3cc(Cl)ccc23)CC1`, the cytotoxicity at 10 µM is -0.983%.
In the case of `CN(Cc1ccncc1)C1COC2(CCN(Cc3ccccn3)CC2)C1` (stereo not given), the cytotoxicity at 10 µM was -103%.
Take `Cc1nc(C2CCCN2CCCS(=O)(=O)c2ccccc2)no1` (stereo not given): the cytotoxicity at 10 µM is -4.42%.
With `CCN1CC2(CC1=O)CN(Cc1ccc(C)o1)CCN(C(=O)C(C)C)C2` (stereo not given), the cytotoxicity at 10 µM was 2.84%.
In the case of `Cc1c(C2SCC(=O)Nc3c2c(O)nn3C(C)C)cnn1C` (stereo not given) it was 2.39%.
In the case of `O=C(c1ccc2nncn2c1)N1CCCCC1Cn1cccn1` (stereo not given) it was -3.11%; in that of `Cc1ccccc1C(NC(=O)Cn1cc(C2CC2)nn1)C1CC1` (stereo not given), -1.03%; in that of `CC(=O)N1CC[C@@]2(C(=O)Nc3ccccc3)CCN(S(C)(=O)=O)CC[C@@H]12`, 2.96%.
In the case of `CN(Cc1nc(CC2CC2)no1)CC1Cc2ccccc2O1` (stereo not given) it was -2.53%; in that of `CCc1nc(C)cc(NC(C)C(=O)Nc2cc(F)ccc2C)n1` (stereo not given), -4.44%.
Take `Cc1noc(C)c1CN1C[C@@H](C(=O)O)[C@H](c2ccccc2)C1`: the cytotoxicity at 10 µM was -9.04%.
In the case of `CCN(CC)S(=O)(=O)CCNc1ncnc2cc(F)c(F)cc12`, the cytotoxicity at 10 µM is 25.9%.
With `O=C(NC1CCC1)[C@@H]1C[C@@H]2CCN(Cc3cccs3)C[C@@H]2O1`, the cytotoxicity at 10 µM was found to be 5.38%.
For `O=C(Nc1nnc(N2CCCCC2)[nH]1)c1cccs1`, the cytotoxicity at 10 µM was -10.7%.
`CCC[C@H]1CN(S(=O)(=O)c2cc(C)ccc2C)C[C@@H]1N`: the cytotoxicity at 10 µM came out at 10.3%.
Regarding `CN(C)C(=O)CN1CCOCC2(CCN(CC3CCOC3)CC2)C1` (stereo not given), the cytotoxicity at 10 µM was found to be 7.54%.
For `COc1cc(N2CC[C@@H]3O[C@H](C(=O)N(C)C)C[C@@H]32)ncn1`, the cytotoxicity at 10 µM turned out to be 1.14%.
In the case of `O=C(COc1coc(CN2CCCCC2)cc1=O)Nc1cccc(Cl)c1` it was -1.89%.
Regarding `O=C1COc2c(cccc2C(=O)N2CCCCC2Cn2cccn2)N1` (stereo not given), the cytotoxicity at 10 µM worked out at 4.07%.
Consider `COC(=O)C1CN(Cc2cc(F)ccc2Br)CCO1` (stereo not given), for which the cytotoxicity at 10 µM is -5.51%.
Turning to `COc1ccccc1CN1CC[C@H](c2nnc(-c3cncn3C)o2)C1`, the cytotoxicity at 10 µM amounted to 8.33%.
`Cc1cc(C)nc(N2CCc3ccc(OC(F)F)cc3C2)n1`: the cytotoxicity at 10 µM turned out to be 2.68%.
On to `CN(C)CCNc1cc(-c2ncccn2)c2cc[nH]c2n1`, for which the cytotoxicity at 10 µM was found to be 6.39%.
In the case of `CC(NC(=O)c1cccs1)C(=O)NS(=O)(=O)c1cccc(C#N)c1` (stereo not given) it was -7.23%.
In the case of `Cc1ccc(-c2nc(CN3CCCC(Cn4cncn4)C3)cs2)o1` (stereo not given) it was -22.2%.
On to `CN1CC(Oc2ccccc2)=NC(SCC(=O)Nc2ccc(Cl)cc2)=N1`, for which the cytotoxicity at 10 µM is -10.2%.
With `CCNc1nc2cn(-c3ccc(C)c(C)c3)c(=O)c-2c[nH]1`, the cytotoxicity at 10 µM stood at 0.255%.
The figure for `CN(Cc1ccco1)C1CCC12CCN(C(=O)C1CCOCC1)CC2` (stereo not given) is -2.92%; for `CC1CN(C(=O)CCc2cc(Br)cs2)CCO1` (stereo not given) it is -8.48%.
For `CC1CN(Cc2cccc(CN)c2)CCO1` (stereo not given), the cytotoxicity at 10 µM is -8.99%.
On to `Cc1ccc(CN(CCCn2ccnc2)Cc2cccs2)s1`, for which the cytotoxicity at 10 µM is -17.6%.
`CC1(c2ccccc2)CCCN(Cc2cncn2C2CCCC2)C1` (stereo not given): the cytotoxicity at 10 µM was determined as 16.3%.
On to `Cc1ccc(C(=O)NCCCN(C(C)C)S(C)(=O)=O)c(=O)[nH]1`, for which the cytotoxicity at 10 µM is -8.04%.
For `Cc1nc(C)n(CC2CN(c3nnc(C)c(C)c3C#N)CCO2)n1` (stereo not given), the cytotoxicity at 10 µM was -0.00964%.
For `O=C(c1ccc(C2CCNC2)cc1)N1CCC(N2CCC(O)CC2)CC1` (stereo not given), the cytotoxicity at 10 µM was -7.62%.
With `Cc1cnn(CCNCc2c(C)nn(CCO)c2C)c1`, the cytotoxicity at 10 µM was 6.35%.
Regarding `Nc1cc(-c2nccnc2N2CCCC2)c2cc[nH]c2n1`, the cytotoxicity at 10 µM amounted to 13.6%.
As for `Cc1ncsc1C(=O)NC1CCN(Cc2cccc3c2OCCO3)CC1`, the cytotoxicity at 10 µM is -4.68%.
Turning to `Cc1cc(CN2CCCC2Cn2cccn2)no1` (stereo not given), the cytotoxicity at 10 µM was -4.36%.
In the case of `CCC(C(=O)NC1CCCCC1)n1ccc2ncccc2c1=O` (stereo not given) it was 2.17%; in that of `Cc1nc(NC2(CN3CCCCC3)CCCCC2)c2cnn(C)c2n1`, 3.94%; in that of `Cc1nc(CN2CCCCC2CCc2ccc(O)cc2)no1` (stereo not given), 1.18%.
In the case of `CC(NC1CCN(C(=O)C2CCCCC2)CC1)c1nccs1` (stereo not given), the cytotoxicity at 10 µM was -4.22%.
Consider `CCOCCc1nc(CCc2ccccc2)n[nH]1`, for which the cytotoxicity at 10 µM turned out to be 10.3%.
In the case of `Cc1noc(-c2cccnc2N(C)Cc2ccc([S+](C)[O-])cc2)n1` (stereo not given), the cytotoxicity at 10 µM came out at 46%.
For the compound `CC(=O)N1CCC(N2CC(Cc3nccc4ccn(C)c34)C2)CC1`, the cytotoxicity at 10 µM came to 17.7%.
As for `CC(C)c1nnc2n1CC(CNCc1nc3ccccc3s1)CC2` (stereo not given), the cytotoxicity at 10 µM came out at 13%.
With `CC(C)c1nccn1-c1cccc(C2CCN(C)CC2)n1`, the cytotoxicity at 10 µM was found to be 0.307%.
Regarding `COCCOCC(=O)N1C[C@@H]2CC[C@H](Oc3ccccc3F)[C@@H]2C1`, the cytotoxicity at 10 µM was -1.96%.
In the case of `COc1ccccc1OC1CCN(C(=O)CCCn2ccnc2)CC1`, the cytotoxicity at 10 µM was -183%.
In the case of `Cc1nc(C)n(CC2CCCN(Cc3ccc(F)cc3C#N)C2)n1` (stereo not given), the cytotoxicity at 10 µM was -10.8%.
As for `CCc1nc(C2CCCN2C(=O)c2ccc3c(c2)COC3)no1` (stereo not given), the cytotoxicity at 10 µM is -14.4%.
In the case of `Cn1cc(I)c(C(=O)NC2CCCC2)n1` it was 5.53%; in that of `OCc1cn([C@@H]2c3ccccc3C3(CCNCC3)[C@H]2O)nn1`, -3.45%.
